HSP90 inh = HSP90 inhibitors, primary screen, cell lysate, luminescence; Rabbit reticulocyte lysate, luciferase refolding luminescence, 3 h; actives 0.91% (n = 290,000); inhibition, % at 5.6 µM; Heat shock protein HSP 90 (rabbit reticulocyte lysate; luciferase refolding);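 active = inhibition above the screen-wide mean plus 3 SD, computed separately per campaign, cut at about 16% in these data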;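 note: inhibitors lower the luminescence because luciferase stays unfolded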
SENP8 block-1 = SENP8 protease inhibitors, primary screen, biochemical, luminescence; inhibition, % at 10 µM; actives 1.2% (n = 330,000); purified SENP8, Z-RLRGG-aminoluciferin cleavage; Sentrin-specific protease 8 (Homo sapiens), Q96LD8; in the data active = inhibition above about 50%
Target sequence (Q96LD8 whole entry, looked up): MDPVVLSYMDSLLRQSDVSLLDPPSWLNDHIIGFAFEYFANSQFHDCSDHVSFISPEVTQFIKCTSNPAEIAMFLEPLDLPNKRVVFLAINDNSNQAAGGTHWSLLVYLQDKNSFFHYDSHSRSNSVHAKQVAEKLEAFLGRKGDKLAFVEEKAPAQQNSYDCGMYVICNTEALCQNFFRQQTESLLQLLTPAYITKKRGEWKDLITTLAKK
SENP7 block = SENP7 protease inhibitors, primary screen, biochemical, luminescence, uHTS; Sentrin-specific protease 7 (Homo sapiens), Q9BQF6; recombinant SENP7, Z-RLRGG-aminoluciferin luminescence, 40 min; inhibition, % at 5 µM; actives 1.5% (n = 330,000); AID 434973, 2010;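 active = inhibition above about 50% at the single test dose, limit read from the data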
Target sequence (Q9BQF6 706-1050 limits assumed): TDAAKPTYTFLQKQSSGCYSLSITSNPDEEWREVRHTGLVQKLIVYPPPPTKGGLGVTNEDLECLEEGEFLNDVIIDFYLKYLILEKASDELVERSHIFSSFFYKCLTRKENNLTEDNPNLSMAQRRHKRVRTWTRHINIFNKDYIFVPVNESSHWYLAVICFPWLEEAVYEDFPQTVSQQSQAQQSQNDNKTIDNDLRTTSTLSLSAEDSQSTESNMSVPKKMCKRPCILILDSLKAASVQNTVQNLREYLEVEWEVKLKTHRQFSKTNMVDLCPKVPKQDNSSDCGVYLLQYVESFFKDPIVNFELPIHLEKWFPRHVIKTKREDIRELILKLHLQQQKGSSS
SENP6 block = SENP6 protease inhibitors, primary screen, biochemical, luminescence, uHTS; Sentrin-specific protease 6 (Homo sapiens), Q9GZR1; Recombinant SENP6 catalytic domain, aminoluciferin luminescence; inhibition, % at 10 µM; actives 1.8% (n = 330,000); AID 2599, 2010;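 active = inhibition above about 50% at the single tested dose, limit read from the data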
SENP1 inh = human SENP1 catalytic domain inhibitors, primary screen, biochemical, FRET, uHTS | Sentrin-specific protease 1 (Homo sapiens), Q9P0U3 | recombinant SENP1 catalytic domain, CyPet-SUMO1-YPet FRET cleavage | inhibition, % at 10 µM | actives 0.21% (n = 360,000);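 active = inhibition at least 30% at 10 µM, raw YFP signal under a set limit, fluorescence ratio 0.5 to 1.5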
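material = recombinant human SENP1 catalytic domain, His6-tagged | quantity = 20 pM enzyme | reagent = 25 nM SUMO1 FRET substrate | compound dosing = 10 µM single point, 0.5% DMSO | timing = 50 min enzyme reaction, room temperature, light-protected | detection = FRET, CFP and YFP emission | control set = no-enzyme low, enzyme-DMSO high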
SENP8 block-2 = human SENP8 protease inhibitors, primary screen, biochemical, fluorescence, Nedd8 protein substrate, uHTS; inhibition, % at 20 µM; recombinant SENP8; actives 0.64% (n = 360,000); in the data active = inhibition mostly above about 40%, no sharp cut-off; inactive = mostly below about 27%
HSP90 confirm = HSP90 inhibitors, confirmation, cell lysate, luminescence | shares compounds with HSP90 inh | rabbit reticulocyte lysate, luciferase refolding luminescence, 3 h | inhibition, % at 5.9 µM | actives 64% (n = 2,300) | AID 1846, 2009; in the data active = inhibition above about 18%
FLuc counter = firefly luciferase inhibitors, HSP90 counter-screen, confirmation, artefact control for HSP90 inhibitor project, biochemical, luminescence, triplicate | actives 48% (n = 2,300) | shares compounds with HSP90 inh | purified native firefly luciferase | inhibition, % at 5.9 µM | AID 1847, 2009;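 active = inhibition above the mean inhibition of all tested sample wells plus 3 SD, cut at about 10% in these data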
SENP8 confirm = SENP8 protease inhibitors, retest, confirmation, biochemical, luminescence, single concentration | shares compounds with SENP7 block | Recombinant SENP8, Z-RLRGG-aminoluciferin luminescence, 60 min | inhibition, % at 12.5 µM | actives 40% (n = 6,200) | AID 488912, 2010;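 active = mean inhibition across replicates above about 50%, limit read from the data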
SENP6 conf = SENP6 protease inhibitors, confirmation, biochemical, luminescence, single concentration | shares compounds with SENP7 block | inhibition, % at 12.5 µM | AID 488915, 2010 | recombinant SENP6, Z-RLRGG-aminoluciferin luminescence | actives 58% (n = 6,200)
SENP7 conf = SENP7 protease inhibitors, retest, confirmation, biochemical, luminescence, single concentration; recombinant SENP7, Z-RLRGG-aminoluciferin luminescence, 40 min; inhibition, % at 12.5 µM; shares compounds with SENP7 block; actives 69% (n = 6,200); AID 488917, 2010
Casp3 SENP sel = caspase-3 protease inhibitors, confirmation, selectivity assay for SENP inhibitor project, biochemical, single concentration | purified caspase-3, Z-DEVD-aminoluciferin luminescence, 60 min | AID 488918, 2010 | actives 60% (n = 6,200) | inhibition, % at 12.5 µM | shares compounds with SENP7 block;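 active = mean inhibition above about 50%, limit read from the data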
Luc interf = interferes with luciferase luminescence in SENP counter-screen | actives 39% (n = 6,200) | inhibition, % at 12.5 µM | shares compounds with SENP7 block | Pre-incubated SENP8/Z-RLRGG-aminoluciferin, luciferase luminescence interference;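 active = mean inhibition above about 50% when retested at one dose, limit read from the data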
Numbers stand for hits. In the library only some 2.9% were active in any assay of this set; here they are far more common.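 Rule for the calls, unless noted: active = mean inhibition above about 50% in the one-dose retest (limit read from the data); inactive = the rest.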

COc1ccc2cc(C(=O)N3CCc4ccccc43)[nH]c2c1 was read as HSP90 inh 22, SENP8 block-1 53, SENP7 block 93, SENP6 block 86, SENP1 inh inactive, SENP8 block-2 inactive, HSP90 confirm inactive, FLuc counter inactive, SENP8 confirm inactive, SENP6 conf inactive, SENP7 conf inactive, Casp3 SENP sel inactive and Luc interf inactive.
COc1ccccc1N1CCN(S(=O)(=O)c2c(C)[nH]c(=O)[nH]c2=O)CC1 was read as HSP90 inh inactive, SENP8 block-1 inactive, SENP7 block inactive, SENP6 block inactive, SENP1 inh inactive and SENP8 block-2 inactive.
Screening COc1ccc(-c2nsc3c(N4CCCCC4)ncnc23)cc1 returned HSP90 inh 61, SENP8 block-1 92, SENP7 block 95, SENP6 block 67, SENP1 inh inactive, SENP8 block-2 inactive, HSP90 confirm 82, FLuc counter 63, SENP8 confirm inactive, SENP6 conf inactive, SENP7 conf inactive, Casp3 SENP sel inactive and Luc interf inactive.
Screening Cc1cc(/C=C2\SC(=S)N(C)C2=O)c(C)n1-c1ccc(O)cc1 returned HSP90 inh 60, SENP8 block-1 58, SENP7 block inactive, SENP6 block 79, SENP1 inh inactive, SENP8 block-2 inactive, HSP90 confirm 82, FLuc counter 82, SENP8 confirm inactive, SENP6 conf 84, SENP7 conf 92 and Luc interf inactive.
For O=C(N/N=C/c1ccc(OCC(=O)N2CCCCC2)cc1)c1ccccc1 the results were HSP90 inh inactive, SENP8 block-1 inactive, SENP7 block inactive, SENP6 block inactive, SENP1 inh inactive and SENP8 block-2 inactive.
Cc1nc(-c2ccc([N+](=O)[O-])cc2)sc1C(=O)O was read as HSP90 inh 18, SENP8 block-1 92, SENP7 block 97, SENP6 block 91, SENP1 inh inactive, SENP8 block-2 inactive, HSP90 confirm 18, FLuc counter inactive, SENP8 confirm inactive, SENP6 conf inactive, SENP7 conf 101, Casp3 SENP sel 97 and Luc interf 93.
For Cc1ccc(N=Nc2ccc3ccccc3c2O)cc1 the results were HSP90 inh 59, SENP8 block-1 90, SENP7 block 100, SENP6 block inactive, SENP1 inh inactive, SENP8 block-2 inactive, HSP90 confirm 77, FLuc counter 73, SENP8 confirm inactive, SENP6 conf inactive, SENP7 conf inactive, Casp3 SENP sel inactive and Luc interf inactive.
Cc1cc2ncc(-c3ncc(C(F)(F)F)cc3Cl)cn2n1 was read as HSP90 inh 17.5, SENP8 block-1 inactive, SENP7 block 59.5, SENP6 block inactive, SENP1 inh inactive, SENP8 block-2 inactive, HSP90 confirm 67.5, FLuc counter 54.6, SENP8 confirm inactive, SENP6 conf inactive, SENP7 conf 76.6, Casp3 SENP sel 78.9 and Luc interf inactive.
For O=C(O)COc1ccccc1/C=N/NC(=O)CSc1nc2ccccc2s1 the results were HSP90 inh inactive, SENP8 block-1 inactive, SENP7 block inactive, SENP6 block inactive, SENP1 inh inactive and SENP8 block-2 inactive.
Cc1ccc(NC(=O)CSCC(=O)NCCc2ccccc2)c(C)c1 was read as SENP8 block-1 inactive, SENP7 block inactive, SENP6 block inactive, SENP1 inh inactive and SENP8 block-2 inactive.
`c1ccc2c(c1)Cn1nnnc1-2` gave HSP90 inh inactive, SENP8 block-1 inactive, SENP7 block inactive, SENP6 block inactive, SENP1 inh inactive and SENP8 block-2 inactive.
COCCNC(=O)c1c(N)n(-c2cccc(C)c2)c2nc3ccccc3nc12 was read as HSP90 inh inactive, SENP8 block-1 inactive, SENP7 block inactive, SENP6 block inactive, SENP1 inh inactive and SENP8 block-2 inactive.
O=C(O)c1ccc(N/N=C/c2ccc(OC(=O)c3ccccc3Cl)cc2)cc1 was read as HSP90 inh 36, SENP8 block-1 90, SENP7 block inactive, SENP6 block 91, SENP1 inh inactive, SENP8 block-2 inactive, HSP90 confirm 88, FLuc counter inactive, SENP8 confirm 76, SENP6 conf 96, SENP7 conf 98, Casp3 SENP sel inactive and Luc interf inactive.
CN(CC(=O)Nc1cccc(F)c1)C(=O)CCCNC(=O)c1ccc(Cl)cc1 was read as SENP8 block-1 inactive, SENP7 block inactive, SENP6 block inactive, SENP1 inh inactive and SENP8 block-2 inactive.
`Cc1cc(C2=NNC(=NC3CC3)SC2)c(C)n1-c1ccccc1F` gave HSP90 inh 36, SENP8 block-1 80, SENP7 block inactive, SENP6 block inactive, SENP1 inh inactive, SENP8 block-2 inactive, HSP90 confirm 85, FLuc counter 76, SENP8 confirm inactive, SENP6 conf 93, SENP7 conf 100, Casp3 SENP sel 93 and Luc interf 60.

Compound activity deposited in PubChem by several laboratories.
